Measurements: ChEMBL document CHEMBL1125485, “Inhibitors of blood platelet cAMP phosphodiesterase. 2. Structure-activity relationships associated with 1,3-dihydro-2H-imidazo[4,5-b]quinolin-2-ones substituted with functionalized side chains” (J Med Chem, 1992)
pEC50, pIC50: −log10 of the molar value.

Experiments:
[1] = target: cGMP-dependent 3',5'-cyclic phosphodiesterase (Homo sapiens, UniProt O00408); test: Inhibition of human platelet PDE by inhibiting cyclic Guanosine monophosphate (cGMP) hydrolysis
[2] = organism: Oryctolagus cuniculus; test: Inhibition of platelet aggregation using collagen as activating agent in rabbit platelet rich plasma (PRP); type: functional
In short: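 Rabbit platelet-rich plasma, aggregation triggered by ADP or collagen after 3 min preincubation of PRP with drug. Single or duplicate determinations, reference agent included.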

[3] = target: Phosphodiesterase 3 (Homo sapiens, UniProt Q14432+Q13370); test: Inhibition of human platelet PDE by inhibiting cyclic Adenosine monophosphate (cAMP) hydrolysis

Chain of cGMP-dependent 3',5'-cyclic phosphodiesterase (O00408 whole entry): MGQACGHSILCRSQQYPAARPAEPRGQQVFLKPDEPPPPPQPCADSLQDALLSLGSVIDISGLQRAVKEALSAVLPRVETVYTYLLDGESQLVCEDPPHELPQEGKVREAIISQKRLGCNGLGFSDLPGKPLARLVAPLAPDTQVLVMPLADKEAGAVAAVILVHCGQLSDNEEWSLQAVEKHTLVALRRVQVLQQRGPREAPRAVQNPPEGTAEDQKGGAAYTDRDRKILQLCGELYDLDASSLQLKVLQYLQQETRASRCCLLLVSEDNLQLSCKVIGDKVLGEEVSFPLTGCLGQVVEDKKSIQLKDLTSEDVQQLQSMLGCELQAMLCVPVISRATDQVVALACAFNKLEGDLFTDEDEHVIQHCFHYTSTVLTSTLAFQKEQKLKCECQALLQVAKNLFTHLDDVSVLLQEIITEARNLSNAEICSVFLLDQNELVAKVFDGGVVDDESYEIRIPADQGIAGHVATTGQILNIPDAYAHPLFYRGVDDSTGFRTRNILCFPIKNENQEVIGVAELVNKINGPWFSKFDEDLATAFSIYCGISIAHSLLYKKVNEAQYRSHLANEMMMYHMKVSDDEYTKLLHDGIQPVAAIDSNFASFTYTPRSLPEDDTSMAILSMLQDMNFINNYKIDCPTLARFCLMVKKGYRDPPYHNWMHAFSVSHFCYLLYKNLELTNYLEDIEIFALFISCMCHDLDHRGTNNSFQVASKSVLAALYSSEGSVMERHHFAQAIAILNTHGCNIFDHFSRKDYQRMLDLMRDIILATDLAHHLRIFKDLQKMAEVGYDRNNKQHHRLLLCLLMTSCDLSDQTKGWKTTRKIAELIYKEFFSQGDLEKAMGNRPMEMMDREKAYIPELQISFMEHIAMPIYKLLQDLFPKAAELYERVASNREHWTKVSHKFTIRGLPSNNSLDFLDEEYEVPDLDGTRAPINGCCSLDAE

| SMILES | pIC50 [1] | pEC50 [2] | IC50 [3] [nM] |
| --- | --- | --- | --- |
| OCC(O)COc1ccc2[nH]c3nc(O)nc-3cc2c1 (configuration not stated) | – | 7.19 | 20 |
| CN(C(=O)CCCOc1ccc2nc3c(cc2c1)n(C)c(=O)n3C)C1CCCCC1 | – | 4.87 | 5000 |
| COC(=O)CCCCOc1ccc2[nH]c3nc(O)nc-3cc2c1 | < 4.00 | – | – |
| O=C(CCCCc1ccc2[nH]c3nc(O)nc-3cc2c1)NC1CCCCC1 | – | 6.72 | 300 |
| COC(=O)CCCOc1ccc2nc3[nH]c(=O)n(C)c3cc2c1 | 4.00 | – | – |
| CN(C(=O)CCCOc1ccc2[nH]c3nc(O)nc-3cc2c1)C1CCCCCC1 | – | 8.30 | – |
| CCOC(=O)CCc1ccc2[nH]c3nc(O)nc-3cc2c1 | – | 6.85 | 600 |
| Cn1c(=O)n(C)c2nc3ccc(OCCCC(=O)O)cc3cc21 | – | 5.90 | 4000 |
| O=C(CCCCc1ccc2[nH]c3nc(O)nc-3cc2c1)N1CCCCC1 | – | 6.77 | 60 |
| CCOCCOc1ccc2[nH]c3nc(O)nc-3cc2c1 | – | 5.89 | 50 |
| Oc1nc2cc3cc(OCCCCc4nnn[nH]4)ccc3[nH]c-2n1 | – | 6.00 | 10 |
| N#CCCCOc1ccc2[nH]c3nc(O)nc-3cc2c1 | – | 7.48 | 6 |
| CC(=O)OCCCCOc1ccc2[nH]c3nc(O)nc-3cc2c1 | – | 6.49 | 40 |
| O=C(CCCCc1ccc2[nH]c3nc(O)nc-3cc2c1)NC12C[C@H]3C[C@@H](C1)C[C@@H](C2)C3 | – | 6.52 | 6 |
| O=C(O)CCCOc1ccc2c(c1)CN1CC(=O)NC1=N2 | – | 5.46 | 40 |
| O=C(O)CN(C(=O)CCCOc1ccc2[nH]c3nc(O)nc-3cc2c1)C1CCCCC1 | – | 6.34 | 0.3 |
| CN(C(=O)CCCCc1ccc2[nH]c3nc(O)nc-3cc2c1)C1CCCCC1 | – | 7.59 | 40 |
| CCOC(=O)CCCOc1ccc2c(c1)CN1CC(=O)NC1=N2 | – | – | 70 |
| CC(=O)OCCOc1ccc2[nH]c3nc(O)nc-3cc2c1 | – | 7.15 | 30 |
| OCCCc1ccc2[nH]c3nc(O)nc-3cc2c1 | – | 6.39 | 60 |
| Cn1c(O)nc2nc3ccc(OCCCC(=O)N4CCCCC4)cc3cc21 | 4.22 | 5.61 | – |
| CCOC(=O)CCCOc1ccc2[nH]c3nc(O)nc-3cc2c1 | – | 7.70 | 20 |
| O=C(CCCOc1ccc2nc3[nH]c(=O)[nH]c3cc2c1)N1CCOCC1 | 4.40 | 7.70 | – |

Further lines, results first:

| pIC50 [1] | pEC50 [2] | IC50 [3] [nM] | SMILES |
| --- | --- | --- | --- |
| 4.52 | < 3.97 | – | O=C(O)CCCCOc1ccc2nc3[nH]c(=O)[nH]c3cc2c1 |
| – | 5.80 | 3 | Oc1nc2cc3cc(OCCCc4nnn[nH]4)ccc3[nH]c-2n1 |
| – | 8.40 | 20 | O=C(CCCOc1ccc2[nH]c3nc(O)nc-3cc2c1)NC1CCCC1 |
| – | 6.74 | 20 | O=C(O)C1CCN(C(=O)CCCOc2ccc3[nH]c4nc(O)nc-4cc3c2)CC1 |
| – | 6.77 | 2000 | COC(=O)CCCOc1ccc2nc3c(cc2c1)nc(O)n3C |
| – | 5.12 | – | CCOC(=O)COc1ccc2[nH]c3nc(O)nc-3cc2c1 |
| – | 4.26 | 40000 | COC(=O)CCCOc1ccc2nc3c(cc2c1)n(C)c(=O)n3C |
| – | 7.15 | 80 | CC(=O)CCCOc1ccc2[nH]c3nc(O)nc-3cc2c1 |
| – | 4.82 | 300 | Cn1c(O)nc2nc3ccc(OCCCS(=O)(=O)c4ccccc4)cc3cc21 |
| – | 7.52 | 100 | CC(=O)OCCCOc1ccc2[nH]c3nc(O)nc-3cc2c1 |
| – | 6.89 | 100 | N#CCCCCOc1ccc2[nH]c3nc(O)nc-3cc2c1 |
| – | 7.10 | 3 | CN(C(=O)CCCOc1ccc2c(c1)CN1CC(=O)NC1=N2)C1CCCCC1 [LIXAZINONE] |
| – | 7.15 | 100 | CC(O)CCCOc1ccc2[nH]c3nc(O)nc-3cc2c1 (configuration not stated) |
